Values after ≈ are worked out from the molar mass of the structure shown. Active and inactive are the calls of the source. The rule behind the calls is not given here.
Columns and labels:
Staphylococcus aureus [1] = assay: Antibacterial activity against […] Staphylococcus aureus ATCC 29213 after 16 hrs by spectrophotometric analysis; type: functional; conditions: ATCC 29213, 16 h
Staphylococcus aureus [2] = assay: Antibacterial activity against methicillin-susceptible Staphylococcus aureus clinical isolates after 24 hrs by CLSI […] broth microdilution method; type: functional; conditions: for MBC: read-out: MBC99.9
In short: (§1)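 CLSI broth microdilution on clinical isolates. Log-phase bacteria in saline at 1–2 × 10⁵ CFU/mL were mixed with compounds diluted in LB, final 0.097–100 μg/mL, for 24 h at 37 °C. MIC is the lowest concentration with total growth inhibition. For MBC, clear wells were plated on sheep-blood agar for 18 h; >99.9% kill versus untreated control. Triplicate.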

Staphylococcus aureus [3] = assay: Antibacterial activity against methicillin-resistant Staphylococcus aureus clinical isolates after 24 hrs by CLSI […] broth microdilution method; type: functional; conditions: for MBC: read-out: MBC99.9; in short: as §1
[4] = test system: Mycobacterium tuberculosis; assay: Antitubercular activity against Mycobacterium tuberculosis H37Rv by Alamar blue assay; type: functional
In short: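 M. tuberculosis in 7H9 medium with ADC and 0.05% Tween 80; MIC by microplate Alamar Blue assay.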

Enterococcus faecalis [5] = assay: Antibacterial activity against vancomycin-susceptible Enterococcus faecalis clinical isolates after 24 hrs by CLSI […] broth microdilution method; type: functional; conditions: for MBC: read-out: MBC99.9; in short: as §1
Enterococcus faecalis [6] = assay: Antibacterial activity against vancomycin-resistant Enterococcus faecalis clinical isolates after 24 hrs by CLSI […] broth microdilution method; type: functional; conditions: for MBC: read-out: MBC99.9; in short: as §1
[7] = target: T1, Cell division protein FtsZ (Staphylococcus aureus) (UniProt P0A031); assay: Inhibition of Staphylococcus aureus FtsZ assessed as increase in cell volume at 0.25 ug/ml after overnight incubation by phase-contrast light microscopic analysis
T1 sequence (whole entry): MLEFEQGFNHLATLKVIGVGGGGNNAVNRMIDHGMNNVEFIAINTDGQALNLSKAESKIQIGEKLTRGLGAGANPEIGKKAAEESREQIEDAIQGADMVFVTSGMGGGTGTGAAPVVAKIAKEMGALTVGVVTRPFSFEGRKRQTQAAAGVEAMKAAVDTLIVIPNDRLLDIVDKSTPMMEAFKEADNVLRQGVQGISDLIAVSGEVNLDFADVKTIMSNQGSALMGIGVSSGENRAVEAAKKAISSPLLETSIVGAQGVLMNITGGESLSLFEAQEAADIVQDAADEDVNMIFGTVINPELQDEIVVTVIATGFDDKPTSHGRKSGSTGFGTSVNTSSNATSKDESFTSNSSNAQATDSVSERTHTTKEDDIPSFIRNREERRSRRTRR
In short: (§2)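 S. aureus grown overnight with compound at levels starting from the previously determined MIC. Untreated cultures served as negative control. Examined by phase-contrast microscopy at 630×.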

[8] = test system: Mycobacterium tuberculosis; assay: Inhibition of FtsZ polymerization in GFP-tagged Mycobacterium tuberculosis assessed as presence of elongated cells with enlarged bacterial pole at 8 ug/ml by fluorescence-based microscopic analysis
In short: (§3)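 GFP-expressing M. smegmatis or M. tuberculosis grown at subMIC concentrations on glass coverslips in 7H9/ADC/Tween 80. Cells were fixed with phosphate-buffered 4% paraformaldehyde and examined by fluorescence microscopy at 100× for cell morphology.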

[9] = Therapeutic index, ratio of TD90 for human MRC5 cells to MBC for […] Staphylococcus aureus ATCC 29213; type: cell-based; conditions: read-out: TI
In short: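 Ratio of TD₉₀ (MTT assay on MRC-5, 24 h exposure) to MBC against MRSA ATCC 29213 (LB tube assay, wash-out and overnight regrowth by OD600).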

[10] = target: T1, Cell division protein FtsZ (Staphylococcus aureus); assay: Inhibition of Staphylococcus aureus FtsZ assessed as bacterial swelling at 0.25 ug/ml after overnight incubation by phase-contrast light microscopic analysis; in short: as §2
[11] = Cytotoxicity against human MRC5 cells assessed as reduction in cell viability after 24 hrs by MTT assay; type: toxicity, cell-based; conditions: mrc5, 24 h
In short: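 MRC-5 lung fibroblasts (DMEM, 10% heat-inactivated calf serum, 37 °C, 5% CO₂) at 10⁴ cells/well were exposed 24 h to twofold serial dilutions in DMEM. Then 1 mg/ml MTT in serum-free DMEM for 3 h, DMSO solubilisation, A570. Cytotoxicity % = 100 − (sample OD/untreated OD) × 100; TD₅₀/TD₉₀ are concentrations cutting viability 50/90%.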

[12] = target: T1, Cell division protein FtsZ (Staphylococcus aureus); assay: Inhibition of Staphylococcus aureus FtsZ assessed as alteration in septum formation at 0.25 ug/ml after 16 hrs by transmission electron microscopic analysis
In short: (§4)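 S. aureus at 10⁹ cells/ml grown 16 h at 37 °C with compound, untreated control included. Cells were pelleted at 3100 × g for 5 min, fixed in 2.5% glutaraldehyde in 0.1 M Na cacodylate pH 7.4 for 1 h at 4 °C, post-fixed in 1% OsO₄ for 1 h at 4 °C, and examined by TEM for septum and ultrastructure.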

[13] = target: T1, Cell division protein FtsZ (Staphylococcus aureus); assay: Inhibition of Staphylococcus aureus FtsZ assessed as cellular desegregation at 0.25 ug/ml after overnight incubation by phase-contrast light microscopic analysis; in short: as §2
[14] = test system: Mycolicibacterium smegmatis; assay: Inhibition of FtsZ polymerization in GFP-tagged Mycobacterium smegmatis assessed as presence of elongated cells with enlarged bacterial pole at 0.5 ug/ml by fluorescence-based microscopic analysis; in short: as §3
Staphylococcus aureus [15] = assay: Antibacterial activity against Staphylococcus aureus; type: functional
Staphylococcus aureus [16] = assay: Antibacterial activity against methicillin-susceptible Staphylococcus aureus; type: functional
[17] = target: T1, Cell division protein FtsZ (Staphylococcus aureus); assay: Inhibition of Staphylococcus aureus FtsZ assessed as alteration in septum formation at 0.5 ug/ml after 16 hrs by transmission electron microscopic analysis; in short: as §4
[18] = target: T1, Cell division protein FtsZ (Staphylococcus aureus); assay: Inhibition of Staphylococcus aureus FtsZ assessed as increase in cell volume at 0.5 ug/ml after overnight incubation by phase-contrast light microscopic analysis; in short: as §2
[19] = test system: Mycolicibacterium smegmatis; assay: Inhibition of FtsZ polymerization in GFP-tagged Mycobacterium smegmatis assessed as presence of elongated cells with enlarged bacterial pole at 4 ug/ml by fluorescence-based microscopic analysis; in short: as §3
[20] = test system: Mycobacterium tuberculosis; assay: Inhibition of FtsZ polymerization in GFP-tagged Mycobacterium tuberculosis assessed as presence of elongated cells with enlarged bacterial pole at 4 ug/ml by fluorescence-based microscopic analysis; in short: as §3

| SMILES | MBC (Staphylococcus aureus [1]) [µg/mL] | MIC (Staphylococcus aureus [1]) [µg/mL] | MIC90 (Staphylococcus aureus [2]) | MBC (Staphylococcus aureus [2]) | MIC90 (Staphylococcus aureus [3]) | MBC (Staphylococcus aureus [3]) [µg/mL] | MIC [4] [µg/mL] | MIC90 (Enterococcus faecalis [5]) [µg/mL] | MBC (Enterococcus faecalis [5]) [µg/mL] | MIC90 (Enterococcus faecalis [6]) [µg/mL] | MBC (Enterococcus faecalis [6]) [µg/mL] | other results |
| --- | --- | --- | --- | --- | --- | --- | --- | --- | --- | --- | --- | --- |
| NC(=O)c1c(F)ccc(OCC2COc3ccccc3C2)c1F (stereo not given) | 100 (≈ 313 µM) | 100 (≈ 313 µM) | – | – | – | – | – | – | – | – | – | – |
| NC(=O)c1c(F)ccc(OCC2COc3cc(Cl)c(Cl)cc3O2)c1F (stereo not given) | 5 (≈ 12.8 µM) | 2.5 (≈ 6.41 µM) | 3.12 µg/mL | 6.25 µg/mL | 3.12 µg/mL | 6.25 (≈ 16 µM) | 16 (≈ 41 µM) | 6.25 (≈ 16 µM) | 50 (≈ 128 µM) | 12.5 (≈ 32 µM) | 50 (≈ 128 µM) | – |
| CCCCCCCCCOc1ccc(F)c(C(N)=O)c1F | 1 (≈ 3.34 µM) | 1 (≈ 3.34 µM) | 0.19 µg/mL | 0.19 µg/mL | 0.39 µg/mL | 0.78 (≈ 2.61 µM) | 16 (≈ 53.4 µM) | 6.25 (≈ 20.9 µM) | 12.5 (≈ 41.8 µM) | 12.5 (≈ 41.8 µM) | 25 (≈ 83.5 µM) | inhibition [7]: Active; inhibition [8]: Active; selectivity ratio [9]: > 200; inhibition [10]: Active; TD90 [11]: > 200 µg/mL; inhibition [12]: Active; inhibition [13]: Active; inhibition [14]: Active |
| N#Cc1ccc2c(c1)OC(COc1ccc(F)c(C(N)=O)c1F)CO2 (stereo not given) | 2.5 (≈ 7.22 µM) | 1.25 (≈ 3.61 µM) | – | – | – | – | – | – | – | – | – | – |
| NC(=O)c1c(F)ccc(OCC2COc3ccc([N+](=O)[O-])cc3O2)c1F (stereo not given) | 2.5 (≈ 6.83 µM) | 1.25 (≈ 3.41 µM) | – | – | – | – | – | – | – | – | – | – |
| NC(=O)c1c(F)ccc(OC(CO)COc2ccccc2)c1F (stereo not given) | – | > 100 | – | – | – | – | – | – | – | – | – | – |
| NC(=O)c1c(F)ccc(OCC2COc3ccc(F)cc3O2)c1F (stereo not given) | 2.5 (≈ 7.37 µM) | 2.5 (≈ 7.37 µM) | – | – | – | – | – | – | – | – | – | – |
| NC(=O)c1ccc2c(c1)OC(COc1ccc(F)c(C(N)=O)c1F)CO2 (stereo not given) | – | > 100 | – | – | – | – | – | – | – | – | – | – |
| NC(=O)c1c(F)ccc(OCC2COc3ccccc3O2)c1F (stereo not given) | – | – | 3.12 µg/mL | 12.5 µg/mL | 3.12 µg/mL | 6.25 (≈ 19.5 µM) | 16 (≈ 49.8 µM) | 25 (≈ 77.8 µM) | 50 (≈ 156 µM) | 25 (≈ 77.8 µM) | 50 (≈ 156 µM) | MIC (Staphylococcus aureus [15]): 5 µg/mL (≈ 15.6 µM) |
| NC(=O)c1c(F)ccc(OCC2CCc3ccccc3C2)c1F (stereo not given) | – | > 100 | – | – | – | – | – | – | – | – | – | – |
| NC(=O)c1c(F)ccc(OC[C@@H]2COc3ccc(Cl)cc3O2)c1F | – | – | 0.5 µM | 1 µM | 1 µM | 0.78 (≈ 2.19 µM) | 8 (≈ 22.5 µM) | 25 (≈ 70.3 µM) | 50 (≈ 141 µM) | 25 (≈ 70.3 µM) | 50 (≈ 141 µM) | MIC90 (Staphylococcus aureus [16]): 0.7 µM (≈ 0.249 µg/mL); inhibition [17]: Active; inhibition [18]: Active; inhibition [19]: Active; inhibition [20]: Active |

Source: ChEMBL document CHEMBL3856196, “3-(Benzodioxan-2-ylmethoxy)-2,6-difluorobenzamides bearing hydrophobic substituents at the 7-position of the benzodioxane nucleus potently inhibit methicillin-resistant Sa and Mtb cell division” (Eur J Med Chem, 2016)
